Measurements gathered from unrelated publications.
Compare with care: the assays were run in different laboratories.
Target: Calcium/calmodulin-dependent protein kinase type II subunit delta (CAMK2D, Homo sapiens, UniProt Q13557)

Compound	assay	setting	endpoint	result
NS(=O)(=O)c1cc(NC(=O)C2(c3ccccc3Cl)CC2)ccc1Oc1cccc(Cl)c1	cell-free assay, competition with immobilised ligand	1 µM	remaining binding	100%
CNC(=O)c1cc(Oc2ccc(NC(=O)Nc3ccc(Cl)c(C(F)(F)F)c3)cc2)ccn1	enzyme activity, inhibitor	10 µM	inhibition	79%
c1ccc(CNc2nc(N3CCOc4ccccc43)nc3c2CCCC3)cc1	target engagement in cells, inhibitor, chemoproteomics	20 mM	inhibition	-17.7%
COc1cc(Nc2c(C#N)cnc3cc(OCCCN4CCN(C)CC4)c(OC)cc23)c(Cl)cc1Cl	cell-free assay	0.5 µM	remaining signal	94.6%
COc1cc2ncnc(Nc3ccc(Oc4ccccc4)cc3C)c2cc1OC	enzyme activity, inhibitor	1 µM	inhibition	4%
COc1cccc(CNC(=O)c2nc3scc(COCc4ccc(C(=O)O)cc4)c3c(=O)[nH]2)c1	cell-free assay, competition with immobilised ligand	1 µM	remaining binding	100%
CCCCNc1ncc2c(-c3ccc(F)cc3)nn(C[C@H]3CC[C@H](N)CC3)c2n1	target engagement in cells, inhibitor, chemoproteomics	20 mM	inhibition	44.3%
CCOC(=O)c1cc2cc(-c3cc(C(=O)NCc4ccc(C(=O)O)cc4)nn3C)ccc2[nH]1	cell-free assay, competition with immobilised ligand	0.1 µM	remaining binding	91%
CCCS(=O)(=O)Nc1ccc(F)c(C(=O)c2c[nH]c3ncc(-c4ccc(Cl)cc4)cc23)c1F	enzyme activity, inhibitor	1 µM	inhibition	< 10%
Cc1ccc(C(=O)NCc2ccsc2)cc1C#Cc1cn(C(C)C)c2ncnc(N)c12	enzyme activity, inhibitor	1 µM	activity vs control	102%
Cc1ccc(-n2nc(C(C)(C)C)cc2NC(=O)Nc2ccc(OCCN3CCOCC3)c3ccccc23)cc1	enzyme activity, inhibitor	10 µM	inhibition	22%
O=C1NC(=O)c2cc(Nc3ccc(F)cc3)c(Nc3ccc(F)cc3)cc21	cell-free assay	0.5 µM	remaining signal	97.9%
CC(C)c1ccc(NC(=O)c2cccs2)c(-c2nc3ccccc3[nH]c2=O)c1	enzyme activity, inhibitor	1 µM	activity vs control	102%
Cc1ccc(Nc2nccc(N(C)c3ccc4c(C)n(C)nc4c3)n2)cc1S(N)(=O)=O	enzyme activity, inhibitor	10 µM	inhibition	66%
Cc1ccc(NC(=O)c2ccc(C)c(C(F)(F)F)c2)cc1C#Cc1nn(C2CCC(O)CC2)c2ncnc(N)c12 (stereo not shown)	cell-free assay	10 µM	remaining signal	89%
O=C(Nc1cnn(-c2csc(C(=O)NC3COC3)c2)c1)Nc1ccccc1Cl	enzyme activity, inhibitor	5 µM	remaining activity	103%
CCN(CC)CCNC(=O)c1c(C)[nH]c(/C=C2\C(=O)Nc3ccc(F)cc32)c1C	enzyme activity, inhibitor	10 µM	inhibition	96%
CC1=C(C#N)[C@@H](c2ccc3[nH]nc(C)c3c2)C(C#N)=C(c2ccc(Cl)cc2)N1	cell-free assay, competition with immobilised ligand	1 µM	remaining binding	82.1%
CC(C)(C)c1nc(-c2cccc(NS(=O)(=O)c3c(F)cccc3F)c2F)c(-c2ccnc(N)n2)s1	enzyme activity, inhibitor, radiometric	1 µM	remaining activity	97%
CN1CC(Oc2cnc(C#N)cc2-c2ccn3nc(NC(=O)C4CC4)cc3c2)C1	enzyme activity, inhibitor	1 µM	inhibition	-3%
CSc1cccnc1N1CCN(Cc2nc3ccccc3[nH]2)CC1	cell-free assay, competition with immobilised ligand	1 µM	remaining binding	100%
O=C1Nc2ccc(Cl)cc2C1=Cc1cc(Cl)c(O)c(Cl)c1	cell-free assay	0.5 µM	remaining signal	80.2%
CC(=O)N1CCC(c2ccc(C(=O)NC(=N)N)cc2C(F)(F)F)CC1	cell-free assay, competition with immobilised ligand	1 µM	remaining binding	100%
COc1cc(Cl)c(C(=O)N[C@@H](CN[C@H]2CC[C@@H](N)CC2)Cc2ccc(C#N)cc2)cc1-c1ccc(CN[C@H](C)c2ccc(C)cc2)o1	enzyme activity, inhibitor	1 µM	remaining activity	100%
Nc1c(C(=O)NCc2ccc(C(=O)NCCCC3CCCCC3)cc2)cnn1-c1ccccc1	cell-free assay, competition with immobilised ligand	0.1 µM	remaining binding	100%
Nc1ncnc2occ(-c3ccc(NC(=O)Nc4cc(C(F)(F)F)ccc4F)cc3)c12	cell-free assay, inhibitor	20 µM	remaining signal	94%
CC(C)(O)c1cncc(-c2nc3ccc(F)cc3n2C2CC2)c1	cell-free assay, competition with immobilised ligand	1 µM	remaining binding	100%
C#Cc1cccc(Nc2ncnc3cc(OCCOC)c(OCCOC)cc23)c1	cell-free assay	0.5 µM	remaining signal	95.1%
